Shown are actives, neighbours in structure and some others; about 3.4% of the full set was active somewhere.
TMEM16A inh: blocks the mouse calcium-activated chloride channel TMEM16A; Q8BHY3; HEK293 TMEM16A/YFP iodide influx fluorescence, ionomycin; normalized B-score (activity score, 25-100; higher = stronger inhibition) at 10 µM; 310,000 tested, 1.2% active; AID 588511;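 active means ratio plate-corrected score three or more library SD toward inhibition, starting fluorescence score within five deviations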;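 further: score derived from kinetic fluorescence span divided by baseline fluorescence per well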
ANO1 activ: activators or potentiators of mouse TMEM16A chloride channel | B-score at 10 µM | Q8BHY3 | 340,000 tested, 0.3% active | HEK293 TMEM16A/YFP-H148Q/I152L, iodide quench fluorescence; stronger effect = lower value;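 active means fluorescence-ratio B-score plate-corrected deviation score at least 3 library SD below zero, with starting fluorescence score within 5 deviations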;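 further: channel opened by trigger with iodide after compound preincubation; score built on the fluorescence ratio of max minus min over baseline; more negative score means more quench and so TMEM16A activation or potentiation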
CHT allo act: allosteric activators of human choline transporter CHT. Q9GZV3. 310,000 tested, 0.49% active. CHT-expressing cells, membrane potential dye, choline EC20; stronger effect = higher value; LV-AA mutant CHT in HEK293 cells. B-score at 10 µM;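 active means initial fluorescence not abnormally high and integrated response B-score, plate-corrected, over 3 SD above library mean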
VIM-2 inh: inhibitors of Pseudomonas aeruginosa VIM-2 metallo-beta-lactamase; purified VIM-2, nitrocefin hydrolysis, epi-absorbance fluorescence; inhibition, % at 5.6 µM; 290,000 tested, 0.89% active;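 active means inhibition above the mean of all tested compounds plus 3 SD, cutoff set per screening run, cut at about 7.5% in these data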;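 further: red hydrolysis product quenches plate fluorescence so inhibitors raise well fluorescence; 0% = enzyme with DMSO and 100% = DMSO without enzyme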
IMP-1 inh-1: blocks Pseudomonas aeruginosa IMP-1 metallo-beta-lactamase. 290,000 tested, 0.45% active. purified IMP-1, nitrocefin hydrolysis, epi-absorbance fluorescence. inhibition, % at 5.6 µM;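 active means inhibition above the mean plus 3 SD of all compounds in the same screening run, cut at about 4.5% in these data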;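 further: 0% = IMP-1 with DMSO and 100% = DMSO wells lacking enzyme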
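Material – recombinant IMP-1 enzyme, purified · Amount – IMP-1 0.2 nM before substrate addition · Medium – HEPES buffer pH 7.1 with ZnSO4 and Brij 35 · Timing – 25 °C, 15 min preincubation, 25 min reaction · Measured by – plate fluorescence quenching by hydrolysis product, ex 480/em 530 nm · Read-out – percent enzyme inhibition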
CHT inh: inhibitors of human choline transporter CHT | Q9GZV3 | CHT-expressing cells, membrane potential dye, choline response; stronger effect = lower value | B-score at 10 µM | 310,000 tested, 0.86% active | AID 488975;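 active means B-score over 3 SD under the library average, and starting fluorescence ratio not unusually high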;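 further: choline stimulus applied at its EC90 after an EC20 pre-addition; B-score computed on integrated fluorescence ratio after choline addition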
IMP-1 inh-2: blocks IMP-1 metallo-beta-lactamase in VIM-2 selectivity screen; shares compounds with VIM-2 inh; purified IMP-1, nitrocefin hydrolysis, epi-absorbance fluorescence; inhibition, % at 5.6 µM; 1,300 tested, under 10 active; AID 1856; call rule not given here;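 further: 0% = enzyme with vehicle and 100% = vehicle without enzyme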
VIM-2 FRET ctr: inhibits VIM-2 in FRET assay to exclude epi-absorbance artifacts. shares compounds with VIM-2 inh. 1,300 tested, 23% active. purified VIM-2, CCF2 FRET substrate hydrolysis. inhibition, % at 5.6 µM;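 active means inhibition above the mean of all tested compounds plus 3 SD, cut at about 19% in these data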;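 further: 0% = VIM-2 plus DMSO and 100% = no enzyme wells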
TEM-1 inh: selectivity counter-screen for VIM-2 inhibitors: E. coli TEM-1 inhibitors. shares compounds with VIM-2 inh. Purified TEM-1, nitrocefin hydrolysis, epi-absorbance fluorescence. inhibition, % at 5.6 µM. 1,300 tested, 3% active. AID 1866;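 active means inhibition above that campaign's mean inhibition plus 3 SD, cut at about 0.46% in these data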;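 further: 0% = TEM-1 with DMSO and 100% = TEM-1 with 100 µM potassium clavulanate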
Target sequence (P62593 whole entry, looked up): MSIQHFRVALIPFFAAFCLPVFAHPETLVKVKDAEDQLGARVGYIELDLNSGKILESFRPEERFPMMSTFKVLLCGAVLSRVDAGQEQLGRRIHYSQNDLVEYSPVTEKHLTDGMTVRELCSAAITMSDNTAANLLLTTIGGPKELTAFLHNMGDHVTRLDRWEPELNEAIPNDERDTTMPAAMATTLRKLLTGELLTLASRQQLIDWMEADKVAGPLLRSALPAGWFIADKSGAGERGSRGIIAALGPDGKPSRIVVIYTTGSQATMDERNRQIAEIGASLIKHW
VIM-2 inh conf: confirmation of P. aeruginosa VIM-2 metallo-beta-lactamase inhibitors; purified VIM-2, nitrocefin hydrolysis, epi-absorbance; inhibition, % at 5.6 µM; shares compounds with VIM-2 inh; 1,300 tested, 96% active;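 active means inhibition of the VIM-2 beta-lactamase enzyme above about 11% from the earlier first-round screen, limit read from the data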;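 further: 0% = VIM-2 with DMSO and 100% = buffer wells without enzyme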
* marks the source's active call; other numbers are inactive results; i = inactive; nt = no result given.

SMILES	TMEM16A inh	ANO1 activ	CHT allo act	VIM-2 inh	IMP-1 inh-1	CHT inh	others
COc1cc(C(=S)N2CCOCC2)cc(OC)c1OC(=O)Cc1ccccc1	i	i	i	2	0	-5.1*
Nc1c2c(nc3sc4c(c13)CCCC4)CCCC2	i	i	i	12*	-4	i
CC(CC(C)(C)N1CC1)=NNC(=O)Nc1cccc2ccccc12	nt	i	nt	nt	nt	nt
COc1ccc(C(C)=O)cc1CC(C(=O)c1ccc(Br)cc1)N(C)C (stereo not given)	i	i	i	2	6.0*	i
Cc1cc(OCC(=O)O)c2c3c(c(=O)oc2c1)CCCC3	i	i	i	4	-1	i
COc1ccc2c(c1)C1(C(=O)O)CC=CCC1(C(=O)O)C2 (stereo not given)	nt	i	nt	nt	nt	nt
COc1cc2cc(C(=O)N3CC(COS(C)(=O)=O)c4ccc(O)cc43)[nH]c2c(OC)c1OC (stereo not given)	nt	i	nt	nt	nt	nt
COC1/C=C/C=C(\C)Cc2cc(O)c(Cl)c(c2)N(C)C(=O)CC(OC(=O)C(C)C)C2(C)OC2C(C)C2CC1(O)NC(=O)O2 (stereo not given)	nt	-5*	nt	nt	nt	nt
CN1CCN(c2ccc(NC(=O)Oc3ccccc3)cc2)CC1	i	i	i	29*	-5	i	IMP-1 inh-2=-5;VIM-2 FRET ctr=-4;TEM-1 inh=-6;VIM-2 inh conf=24*
CN1C(=O)NC(=O)/C(=C\C=C\c2ccccc2[N+](=O)[O-])C1=O	25*	nt	i	-1	-3	i
COc1ccc(CCNC(C)CCc2ccc(OC)cc2)cc1 (stereo not given)	i	i	i	-1	-2	i
NNCc1ccccc1	nt	i	nt	nt	nt	nt
CNC(=O)Oc1ccccc1C1CCCCC1	nt	i	nt	nt	nt	nt
O=C1NC(=O)C(CCc2ccncc2)(c2ccccc2)C(=O)N1	i	i	i	-5	6.1*	i
Cc1cc(OCC(=O)N[C@H](C(=O)O)c2ccccc2)c2c3c(c(=O)oc2c1)CCC3	i	-16*	i	17*	-2	i	IMP-1 inh-2=-3;VIM-2 FRET ctr=26*;TEM-1 inh=-7;VIM-2 inh conf=21*
CC(=NCCCn1ccnc1)c1c(O)n(-c2ccccc2)c(=O)[nH]c1=O	i	i	i	-2	-4	i
C[C@]12CCC(=O)C[C@H]1CC[C@@H]1[C@@H]2CC[C@]2(C)[C@@H](O)CC[C@@H]12	i	nt	i	nt	nt	-5.3*
O=C1NC(=O)C(=Cc2ccc(-c3ccc(Cl)cc3)o2)C(=O)N1	i	i	i	2	3	i
Oc1c(Cl)cccc1Cc1cc(Cl)cc(Cl)c1O	nt	i	nt	nt	nt	nt
O=C1NC(=O)C(=Cc2ccc(-c3ccc(S(=O)(=O)N4CCOCC4)cc3)o2)C(=O)N1	i	i	i	-1	5.4*	i
COc1ccc(Cl)cc1N=Cc1c(O)n(C)c(=O)n(C)c1=O	i	i	i	13*	-1	i	IMP-1 inh-2=-2;VIM-2 FRET ctr=-2;TEM-1 inh=-5;VIM-2 inh conf=21*
CC1(C)CSC(=NCc2ccccc2)N1	i	-6.4*	i	-2	-3	i
C=CCN(CC=C)C(=O)CCN1CC1C (stereo not given)	nt	i	nt	nt	nt	nt
O=c1c2ccccc2[se]n1-c1ccccc1	i	i	i	27*	-2	i	IMP-1 inh-2=-3;VIM-2 FRET ctr=-87;TEM-1 inh=-10;VIM-2 inh conf=42*
O=[N+]([O-])c1ccc(-c2ccccc2)c([As](=O)(O)O)c1	i	i	i	76*	-1	i	IMP-1 inh-2=-3;VIM-2 FRET ctr=82*;TEM-1 inh=-3;VIM-2 inh conf=80*
SMILES	TMEM16A inh	ANO1 activ	CHT allo act	VIM-2 inh	IMP-1 inh-1	CHT inh	others
O=P(O)(O)Cc1ccccc1OP(=O)(c1ccccc1)c1ccccc1	i	i	i	9.9*	-2	i
C=CCn1c(O)c(C(C)=NCCCn2ccnc2)c(=O)[nH]c1=O	i	i	i	58*	-2	i	IMP-1 inh-2=-3;VIM-2 FRET ctr=-2;TEM-1 inh=-6;VIM-2 inh conf=78*
CN(C)C(Cc1ccccc1)C(=O)c1ccccc1 (stereo not given)	i	i	i	-1	-1	i
Cc1cc(OCC(=O)N2CCC(C(N)=O)CC2)c2c3c(c(=O)oc2c1)CCCC3	i	i	i	8.6*	-3	i
Cc1cc(=O)oc2cc(OCC(=O)N3CCN(Cc4ccc5c(c4)OCO5)CC3)ccc12	i	i	i	9.7*	0	i
CN1C(=O)/C(=C\c2ccc(N3CCCCCC3)cc2)C(=O)NC1=S	i	i	i	0	0	i
CCOC(=O)c1c(C)n(Cc2ccco2)c2ccc(OC)cc12	i	i	i	0	-2	i
O=C1C(=O)c2cccc3cccc1c23	i	i	i	0	5.1*	i
CC(C)(C)N1CC(C(=O)c2ccccc2)C1c1ccccc1 (stereo not given)	nt	i	nt	nt	nt	nt
COc1ccc(S(=O)(=O)N2CCOCC2)cc1NC(=O)COC(=O)Cc1ccccc1	nt	i	nt	nt	nt	nt
CCOC(=O)c1c(C)n(CCN2CCN(C)CC2)c2ccc(OC)cc12	i	i	i	61*	-1	i	IMP-1 inh-2=0;VIM-2 FRET ctr=2;TEM-1 inh=0;VIM-2 inh conf=80*
O=S(=O)(O)C(=Cc1ccccc1)c1ccccc1 (tested in a mixture with another compound)	nt	i	nt	nt	nt	nt
CN(C)CC(C(=O)Cc1ccccc1)c1ccccc1 (stereo not given)	nt	i	nt	nt	nt	nt
CC(=O)OC1CCC2(C)C(CC(=O)C3C2CCC2(C)C(OC(C)=O)CCC32)C1 (stereo not given)	nt	i	nt	nt	nt	nt
CN1CCC(n2nccc2N)CC1	i	i	i	1	2	i
O=C1C(=O)c2ccccc2-c2ccccc21	i	i	i	17*	1	i	IMP-1 inh-2=-5;VIM-2 FRET ctr=-5;TEM-1 inh=-4;VIM-2 inh conf=18*
Cc1cc(OCC(=O)NC(Cc2ccc(Cl)cc2)C(=O)O)c2c3c(c(=O)oc2c1)CCC3 (stereo not given)	i	i	i	19*	-1	i	IMP-1 inh-2=-4;VIM-2 FRET ctr=33*;TEM-1 inh=-7;VIM-2 inh conf=19*
